PubChem BioAssay
Activity calls are given as the source filed them.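 Rule for the calls, unless noted: active = viability at or below 30% in both replicate assays; inconclusive = viability at or below 30% in just one of the two assays; inactive = the rest.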 Peptide text beside a SMILES is read from it. * marks the point of attachment. Boc = CC(C)(C)OC(=O)*

Tests used:
[1] = HUVEC growth inhibition – cell-based, human, primary screen (AID 575); details: HUVEC proliferation, CellTiter-Glo luminescence, 72 h; at 10 µM; stronger effect = lower value;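 note: 100% = median of untreated cell wells with 0.1% DMSO on each plate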
Procedure, shortened: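 Test system: primary human umbilical vein endothelial cells; medium: endothelial basal medium with 2% FBS plus growth supplements; dosing: 10 µM compound only; times: 72 h treatment at 37 °C; signal: CTG luminescence; read-out: % viability relative to median vehicle-well signal on each plate; control set: vehicle and MePR control wells; plate: 384-well, collagen-coated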

[2] = H69AR cell proliferation blockers – human, duplicate replicates, primary screen (AID 580;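 active = viability at or under a set limit in both replicates, limit being median viability minus 3 SD, cut at about 48% in these data, passing the limit was not always enough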;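 note: 100% = mean luminescence of untreated wells and 0% = no signal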); details: H69AR lung tumor cells viability, ATP luminescence, 72 h; at 10 µM; stronger effect = lower value
[3] = MRP1 drug-resistance reversers in H69AR cells – cell-based, doxorubicin co-treatment, pilot screen (AID 601;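 active = viability loss from added drug above about 55%, and viability with drug at most 40%, in both replicates, limit read from the data, passing the limit was not always enough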); details: CellTiter-Glo, 72 h, at 10 µM; for differential viability (reversal): stronger effect = higher value
[4] = yeast transport mutant growth inhibition pilot in 384-well plates, post-Golgi transport modulator project (AID 636; in the data active = inhibition above about 31%); details: absorbance 615 nm, about 18 h, stronger effect = higher value
[5] = growth suppression of yeast trafficking mutant, preliminary HTS, modulators of trafficking downstream of Golgi apparatus project, 1536-format plate, OD 615 nm (AID 637; in the data active = inhibition above about 30%); details: yeast transport mutant growth, absorbance 615 nm, 18 h; stronger effect = higher value
[6] = H69AR cells + 2 uM doxorubicin, measured here: viability with 2 uM doxorubicin, stronger effect = lower value
[7] = H69AR cells, compound alone cytotoxicity

Row | Structure (SMILES) | viability [1] | viability [2] | differential viability (reversal) ([3]; H69AR cells + 2 uM doxorubicin) | viability [3, 6] | viability [3, 7] | inhibition [4] | inhibition [5]
1 | O=C(Cn1cnc2sc(-c3ccccc3)cc2c1=O)N1CCOCC1 | 116% (inactive) | 97% (inactive) | 3.61% (inactive) | 93.4% | 97% | -1.58% (inactive) | 1.75% (inactive)
2 | CCOC(=O)Cc1nnc(NC(=O)c2ncn[nH]2)s1 | 95.4% (inactive) | 98.8% (inactive) | -2.02% (inactive) | 101% | 98.8% | -2.93% (inactive) | -1.27% (inactive)
3 | CC(C)(C)OC(=O)N1CCCC1C(=O)N1CCCC1C(=O)N1CCCC1C(=O)O (stereo not drawn) (Boc-Pro-Pro-Pro-OH; configuration not given here) | 101% (inactive) | 97.9% (inactive) | 3.05% (inactive) | 94.8% | 97.9% | -5.06% (inactive) | -0.95% (inactive)
4 | CCOC(=O)c1nnn(-c2nonc2NC(C)=O)c1C | 91.7% (inactive) | 98.2% (inactive) | 1.68% (inactive) | 96.5% | 98.2% | -0.65% (inactive) | -4.13% (inactive)
5 | COC(=O)CN1C(=O)C2(C(C#N)=C(N)Oc3c2c(C)nn3-c2ccccc2)c2ccccc21 (stereo not given) | 69.8% (inactive) | 67.8% (inactive) | -5.54% (inactive) | 73.3% | 67.8% | -6.32% (inactive) | -1.43% (inactive)
6 | Cc1csc(NC(=O)c2cccc(S(=O)(=O)N3CCCCC3)c2)n1 | 70.6% (inactive) | 87.5% (inactive) | -3.96% (inactive) | 91.5% | 87.5% | -3.51% (inactive) | -9.05% (inactive)
7 | COc1cccc2cc(C(=O)n3ccc(C)n3)c(=O)oc12 | 111% (inactive) | 93.4% (inactive) | 2.8% (inactive) | 90.6% | 93.4% | -3.29% (inactive) | 7.14% (inactive)
8 | Cc1cc(N2C(=O)C(O)=C(C(=O)c3ccc(C)o3)C2c2cccs2)no1 (stereo not given) | 64.2% (inactive) | 79.9% (inactive) | -4.59% (inactive) | 84.5% | 79.9% | -2.13% (inactive) | -6.03% (inactive)
9 | Cc1cc(C)c(OCC(=O)Nc2cccc(O)c2)cc1C | 78.2% (inactive) | 101% (inactive) | 3.2% (inactive) | 97.7% | 101% | -5.07% (inactive) | 3.97% (inactive)
10 | CC(=O)Nc1cccc(-c2nnc(-c3ccccc3)o2)c1 | 88.8% (inactive) | 92.6% (inactive) | 6.77% (inactive) | 85.8% | 92.6% | -5.58% (inactive) | -1.9% (inactive)
11 | CC(=O)N1CCN(S(=O)(=O)c2ccc(S(=O)(=O)NC3CC3)cc2)CC1 | 112% (inactive) | 92.3% (inactive) | 5.03% (inactive) | 87.3% | 92.3% | -6.8% (inactive) | 2.86% (inactive)
12 | COC(=O)C1(C(=O)OC)Sc2ccccc2C1=O | 87.2% (inactive) | 101% (inactive) | 10.6% (inactive) | 90.8% | 101% | -3.9% (inactive) | 3.33% (inactive)
13 | O=C(NCCc1ccccc1)c1cc(-c2ccco2)on1 | 81.3% (inactive) | 88.6% (inactive) |  |  |  | -4.08% (inactive) | 7.94% (inactive)
14 | Cc1cccc2cc(CN(Cc3nnnn3Cc3ccco3)C3CCCC3)c3nnnn3c12 | 86.8% (inactive) | 85.6% (inactive) |  |  |  | 68.2% (active) | 4.44% (inactive)
15 | Cc1ccc(S(=O)(=O)N(C)CC(=O)NC2CCCC2)cc1 | 118% (inactive) | 102% (inactive) | 17.5% (inactive) | 84.9% | 102% | -2.63% (inactive) | 0.95% (inactive)
16 | O=C(CN1C(=O)COc2ccccc21)NCCCN1CCc2ccccc2C1 | 83.2% (inactive) | 94.8% (inactive) | 11.6% (inactive) | 83.2% | 94.8% | -1.69% (inactive) | 9.05% (inactive)
17 | O=C(NC1CC2CCC1C2)c1ccc(CN2CCOCC2)cc1 (stereo not given) | 99.9% (inactive) | 96.9% (inactive) | 2.98% (inactive) | 93.9% | 96.9% | -2.89% (inactive) | -2.7% (inactive)
18 | O=C(NCc1ccco1)c1cccc(-c2nnc(-c3ccccc3)o2)c1 | 59.4% (inactive) | 85.8% (inactive) | 5.49% (inactive) | 80.3% | 85.8% | -4.8% (inactive) | 2.86% (inactive)
19 | Cc1ccc(S(=O)(=O)NCCc2ccncc2)cc1 | 95.4% (inactive) | 110% (inactive) | 10.4% (inactive) | 100% | 110% | -2.47% (inactive) | -0.16% (inactive)
20 | O=C1C=C(NCc2ccco2)C2(CCCCC2)O1 | 95.7% (inactive) | 105% (inactive) | 22.5% (inactive) | 82.2% | 105% | -1.95% (inactive) | 5.08% (inactive)
21 | CCCCNC(=O)OC(C)CNC(=O)Oc1cccc(C)c1 (stereo not given) | 75.7% (inactive) | 93.8% (inactive) | 1.64% (inactive) | 92.2% | 93.8% | -4.08% (inactive) | 3.49% (inactive)
22 | COc1ccc(C2(C(=O)Nc3cc(C)on3)CCOCC2)cc1 | 98% (inactive) | 88.1% (inactive) | 1.2% (inactive) | 86.9% | 88.1% | -5.87% (inactive) | 10.8% (inactive)
23 | CC[C@H]1CN2CCc3cc(OC)c(OC)cc3[C@@H]2C[C@@H]1C[C@H]1NCCc2cc(OC)c(OC)cc21 | 11% (active) |  | 10.2% (inactive) | 13.3% | 23.5% | -1.69% (inactive) | 2.17% (inactive)

Row | Structure (SMILES) | viability [1] | viability [2] | differential viability (reversal) ([3]; H69AR cells + 2 uM doxorubicin) | viability [3, 6] | viability [3, 7] | inhibition [4] | inhibition [5]
24 | COc1cccc2c1C(=O)c1c(O)c3c(c(O)c1C2=O)C[C@@](O)(C(C)=O)C[C@@H]3O[C@H]1C[C@H](N)[C@H](O)[C@H](C)O1 | 5.46% (active) |  |  |  |  | -2.73% (inactive) | -0.17% (inactive)
25 | O=c1c2cn[nH]c2nc(SCc2ccc3c(c2)OCCO3)n1-c1ccccc1 | 74.4% (inactive) |  | -22.2% (inactive) | 83.9% | 61.7% | 1.45% (inactive) | -4.44% (inactive)
26 | COc1ccc(Cn2c(C)nc3c(c2=O)c2nc4ccccc4nc2n3Cc2ccco2)cc1 | 62% (inactive) |  | 3.86% (inactive) | 30.8% | 34.6% | -1.71% (inactive) | 5.56% (inactive)
27 | Cc1ccc(C2C3CN(C(C)C)CC=C3C(C#N)=C(N)C2(C#N)C#N)cc1 (stereo not given) | 62.9% (inactive) |  |  |  |  | -6.27% (inactive) | 1.43% (inactive)
28 | CCCn1c(N2CCN(CC(=O)NCc3cccs3)CC2)nc2ccccc21 | 97.6% (inactive) |  | -0.505% (inactive) | 60.4% | 59.9% | -4.47% (inactive) | 6.03% (inactive)
29 | CC(C)(C)C1CCc2onc(C(=O)Nc3cnn(Cc4ccc(F)cc4)c3)c2C1 (stereo not given) |  | 32.9% (active) | -17.6% (inactive) | 50.6% | 32.9% | 0% (inactive) | 3.02% (inactive)
30 | CC(C)(C)n1nnnc1CN(Cc1ccco1)Cc1cc2cc3c(cc2[nH]c1=O)OCO3 | 78% (inactive) |  | -8.75% (inactive) | 68% | 59.3% | -8% (inactive) | 0.16% (inactive)
31 | CN1CCCN(C(c2ccccc2)c2ccc(Cl)cc2)CC1 (stereo not given) | 54.3% (inactive) |  | -24.5% (inactive) | 69.4% | 44.8% |  | 
32 | N#CC(C(=O)NCCc1ccccc1)c1nc2ccccc2nc1N1CCOCC1 (stereo not given) | 82.7% (inactive) |  | -3.4% (inactive) | 62.6% | 59.2% | -0.53% (inactive) | -5.71% (inactive)
33 | CCCCCCCCNC(C)C(O)c1ccc(SC(C)C)cc1 (stereo not given) | 2.21% (active) |  | -0.28% (inactive) | 1.44% | 1.16% |  | 
34 | NC(=O)SCC(=O)Nc1cccc(Cl)c1 | 58.4% (inactive) |  | 9.55% (inactive) | 56.8% | 66.4% | -5.19% (inactive) | 2.06% (inactive)
35 | Cc1cc2oc(=O)cc(CN3CCCCC3)c2cc1C(C)C | 52.5% (inactive) |  | 0.87% (inactive) | 51.2% | 52.1% | -1.82% (inactive) | -2.06% (inactive)
36 | CC(NCCC(c1ccccc1)c1ccccc1)c1ccccc1 (stereo not given) | 2.03% (active) |  | -0.87% (inactive) | 2.41% | 1.54% | 3.77% (inactive) | -5.67% (inactive)
37 | COc1ccc(CCN2CCC(Nc3nc4ccccc4n3Cc3ccc(F)cc3)CC2)cc1 | 1.47% (active) |  | 0.16% (inactive) | 0.36% | 0.52% |  | 
38 | COc1cc(-n2nc(C)c3c2OC(N)=C(C#N)C3c2ccccc2)c(Cl)c(Br)c1O (stereo not given) | 50% (inactive) |  | 1.54% (inactive) | 68% | 69.5% | -6.4% (inactive) | -4.6% (inactive)
39 | COCCCNC(=O)c1c(N)n(-c2cccc(S(N)(=O)=O)c2)c2nc3ccccc3nc12 |  | 67.2% (inactive) | -8.22% (inactive) | 75.4% | 67.2% | -4.13% (inactive) | -0.79% (inactive)
40 | O=c1[nH]c2ccccc2n1CCCN1CCN(C(c2ccccc2)c2ccccc2)CC1 | 75.3% (inactive) |  | -29.9% (inactive) | 41.1% | 11.2% |  | 
41 | CC(C)Cn1c(N)c(C(=O)NCCN2CCOCC2)c2nc3ccccc3nc21 | 52.3% (inactive) |  | -23.6% (inactive) | 79.3% | 55.7% | -5.2% (inactive) | 3.65% (inactive)
42 | CCNc1nc(NC(C)C)nc(N(C#N)CCOc2ccc(Cl)cc2Cl)n1 | 48.8% (inactive) |  | 20.4% (inactive) | 33.2% | 53.6% | 16.2% (inactive) | -3.81% (inactive)
43 | CCOC(=O)C1=C(Cn2cnc3ccccc32)NC(=O)NC1c1cc(C)ccc1C (stereo not given) | 93.7% (inactive) |  | -17.6% (inactive) | 60.1% | 42.5% | -1.71% (inactive) | 1.43% (inactive)
44 | CC(=O)Oc1cccc(/C=c2\sc3nc(-c4ccco4)nn3c2=O)c1 | 56.6% (inactive) |  | -3.61% (inactive) | 55.8% | 52.2% | -0.91% (inactive) | 1.27% (inactive)
45 | CSc1ccc2c(c1)N(CCC1CCCCN1C)c1ccccc1S2 (stereo not given) | 2.44% (active) |  | 0.67% (inactive) | 1.26% | 1.93% |  | 
